ChEMBL document CHEMBL4808210, “Mapping Chromone-3-Phenylcarboxamide Pharmacophore: Quid Est Veritas?” (J Med Chem, 2021)
pIC50: −log10 of the molar value. Activity calls are given as the source filed them. No cut-off for these calls is given here.

Key:
Homo sapiens = species: Homo sapiens; assay: Selectivity index, ratio of IC50 for recombinant human MAO-A expressed in baculovirus infected BTI-TN- 5B1-4 insect cells to IC50 for recombinant human MAO-B expressed in baculovirus infected BTI-TN- 5B1-4 insect cells using kynuramine as substrate preincubated for 10 mins in presence of substrate followed by enzyme addition and measured every minute for 30 mins by spectrophotometry analysis
Procedure, shortened: (§1)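 Recombinant hMAO-A and hMAO-B were assayed with kynuramine as substrate. Percent inhibition was taken at 10 μM, the highest concentration tested. Where the hMAO-A IC₅₀ was not reached, it was taken as 10 μM.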

MAO-A = molecular target: T1, MAO-A (Homo sapiens, UniProt P21397); assay: (§2) Inhibition of recombinant human MAO-A expressed in baculovirus infected BTI-TN- 5B1-4 insect cells at 10 uM using kynuramine as substrate preincubated for 10 mins in presence of substrate followed by enzyme addition and measured every minute for 30 mins by spectrophotometry analysis relative to control; details: probe kynuramine, time 40 min; procedure, shortened: as §1
T1 sequence (P21397 whole entry): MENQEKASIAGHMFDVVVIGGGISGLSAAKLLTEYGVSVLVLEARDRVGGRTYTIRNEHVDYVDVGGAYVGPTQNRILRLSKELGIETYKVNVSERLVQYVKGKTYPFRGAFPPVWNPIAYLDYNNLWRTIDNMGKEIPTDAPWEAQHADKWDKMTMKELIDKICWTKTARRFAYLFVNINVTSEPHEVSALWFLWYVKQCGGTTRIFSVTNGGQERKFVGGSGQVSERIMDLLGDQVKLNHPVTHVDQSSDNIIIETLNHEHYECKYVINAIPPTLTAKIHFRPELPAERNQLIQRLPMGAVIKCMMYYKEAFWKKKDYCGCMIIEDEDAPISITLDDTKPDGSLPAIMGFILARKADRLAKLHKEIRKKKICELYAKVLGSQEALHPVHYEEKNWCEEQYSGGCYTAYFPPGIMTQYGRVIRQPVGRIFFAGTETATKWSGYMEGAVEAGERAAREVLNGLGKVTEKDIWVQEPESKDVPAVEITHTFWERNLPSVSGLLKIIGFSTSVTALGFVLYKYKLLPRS

[1] = molecular target: T2, Amine oxidase [flavin-containing] B (Homo sapiens, UniProt P27338); assay: Inhibition of recombinant human MAO-B expressed in baculovirus infected BTI-TN- 5B1-4 insect cells using kynuramine as substrate preincubated for 10 mins in presence of substrate followed by enzyme addition and measured every minute for 30 mins by spectrophotometry analysis; type: cell-based
T2 sequence (P27338 whole entry): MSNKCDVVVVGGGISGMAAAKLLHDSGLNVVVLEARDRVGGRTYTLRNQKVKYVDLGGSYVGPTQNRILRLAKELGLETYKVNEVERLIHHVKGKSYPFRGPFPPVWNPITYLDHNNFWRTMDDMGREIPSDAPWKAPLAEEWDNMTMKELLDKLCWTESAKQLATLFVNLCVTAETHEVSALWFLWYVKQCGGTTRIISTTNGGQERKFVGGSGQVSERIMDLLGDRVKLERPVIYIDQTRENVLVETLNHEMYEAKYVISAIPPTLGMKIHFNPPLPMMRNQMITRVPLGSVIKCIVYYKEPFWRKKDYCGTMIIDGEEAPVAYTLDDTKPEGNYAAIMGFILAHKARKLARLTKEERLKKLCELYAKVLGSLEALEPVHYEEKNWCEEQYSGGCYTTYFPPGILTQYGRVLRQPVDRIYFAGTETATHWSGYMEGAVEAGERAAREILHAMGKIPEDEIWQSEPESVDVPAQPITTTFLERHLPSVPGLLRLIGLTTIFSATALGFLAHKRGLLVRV

[2] = Solubility of the compound in phosphate buffer at > 10 uM; type: physicochemical
Caco-2 [3] = assay: Cytotoxicity against human Caco-2 cells assessed as reduction in cell viability at 10 uM measured after 24 hrs by MTT assay relative to control; type: cell-based; details: caco-2, 24 h
Procedure, shortened: (§3)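 Caco-2 cells, and SH-SY5Y cells first differentiated toward a dopaminergic-like phenotype, were treated for 24 h with compounds at 1 and 10 μM. Metabolic activity was read as MTT reduction to formazan, relative to untreated cells. Mean ± SEM of at least three independent experiments, each in triplicate.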

[4] = molecular target: T3, Amine oxidase [flavin-containing] A (Homo sapiens, UniProt P21397); assay: Inhibition of recombinant human MAO-A expressed in baculovirus infected BTI-TN- 5B1-4 insect cells using kynuramine as substrate preincubated for 10 mins in presence of substrate followed by enzyme addition and measured every minute for 30 mins by spectrophotometry analysis; procedure, shortened: as §1
T3 sequence (P21397 whole entry): T1 sequence (P21397 whole entry)

SH-SY5Y [5] = assay: Cytotoxicity against human SH-SY5Y cells assessed as effect on NR uptake at 1 to 10 uM measured after 24 hrs by neutral red uptake assay; type: cell-based; details: dose 1-10 µM
Procedure, shortened: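 Differentiated SH-SY5Y cells were exposed to compounds at 1 and 10 μM for 24 h. Lysosomal activity was read as neutral red dye uptake and compared with untreated cells. Mean ± SEM of at least three independent experiments run in triplicate.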

Caco-2 [6] = assay: Cytotoxicity against human Caco-2 cells assessed as effect on cell viability at 1 to 10 uM measured after 24 hrs by MTT assay; type: cell-based; details: caco-2, 24 h, dose 1-10 µM; procedure, shortened: as §3
[7] = molecular target: T2, Amine oxidase [flavin-containing] B; assay: as §2, with “MAO-B” for “MAO-A”; details: BTI-TN-5B1-4, human, 0.5 h, time 40 min; procedure, shortened: as §1
MCF7 [8] = assay: Cytotoxicity against human MCF7 cells at 10 uM incubated for 24 to 48 hrs by Celltiter-Glo assay relative to control; type: cell-based; details: mcf7, 10 µM, time 24-48 hrs
Procedure, shortened: (§4)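 Cells (HEK-293, HUVEC, MCF-7) exposed to test compounds at 10 μM for 24 h; cytotoxicity read in triplicate with a luminescence kit measuring intracellular ATP levels.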

[9] = molecular target: ATP-dependent translocase ABCB1 (Homo sapiens, UniProt P08183); assay: Modulation of P-gp-mediated Rhodamine-123 efflux in human Caco-2 cells assessed as Rhodamine-123 accumulation at 10 uM pretreated for 30 mins in presence or absence of Zos followed by Rho-123 addition and measured after 90 mins by fluorescence spectroscopy; type: cell-based; details: caco-2, 2 h, time 120 min
Procedure, shortened: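 Caco-2 cells were exposed to compounds at 10 μM during incubation with the P-gp substrate rhodamine 123 (5 μM). Zosuquidar served as the specific P-gp inhibitor. Cellular rhodamine 123 was read by fluorescence spectroscopy. Mean ± SEM of at least three independent experiments in triplicate.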

hERG = hERG (Homo sapiens, UniProt Q12809); assay: Inhibition of human ERG at 10 uM incubated for 2 hrs by fluorescence polarization assay relative to control
Procedure, shortened: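 hERG binding was measured by fluorescence polarization, using a homogenized membrane preparation containing hERG plus a fluorescent tracer. A drop in FP signal from tracer displacement was read as inhibition. Compounds were tested at 10 μM.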

HEK293 [10] = assay: Cytotoxicity against HEK293 cells at 10 uM incubated for 24 to 48 hrs by Celltiter-Glo assay relative to control; type: cell-based; details: human, hek293, 10 µM, time 24-48 hrs; procedure, shortened: as §4
HEK293 [11] = assay: Cytotoxicity against HEK293 cells incubated for 24 to 48 hrs by Celltiter-Glo assay; type: cell-based, Homo sapiens
SH-SY5Y [12] = assay: Protection against iron(III)-induced damage in human SH-SY5Y cells assessed as increase in lysosomal activity at 1 to 10 uM pretreated for 30 mins followed by iron(III) treatment at 1500 uM after 24 hrs by NR uptake assay; type: functional, cell-based; details: dose 1-10 µM, time 24.5 hrs
Procedure, shortened: (§5)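 Differentiated SH-SY5Y cells were pretreated with compounds at 1 or 10 μM for 30 min, then exposed to iron(III) at 1000 or 1500 μM for 24 h. Viability was read by neutral red uptake. Mean ± SD of three independent experiments, two-way ANOVA.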

HUVEC [13] = assay: Cytotoxicity against HUVEC cells incubated for 24 to 48 hrs by Celltiter-Glo assay; type: cell-based, Homo sapiens; details: huvec
SH-SY5Y [14] = assay: Cytotoxicity against human SH-SY5Y cells assessed as reduction in cell viability at 10 uM measured after 24 hrs by MTT assay relative to control; type: cell-based; procedure, shortened: as §3
MCF7 [15] = assay: Cytotoxicity against human MCF7 cells incubated for 24 to 48 hrs by Celltiter-Glo assay; type: cell-based
HUVEC [16] = assay: Cytotoxicity against HUVEC cells at 10 uM incubated for 24 to 48 hrs by Celltiter-Glo assay relative to control; type: cell-based; details: human, time 24-48 hrs; procedure, shortened: as §4
SH-SY5Y [17] = assay: Protection against iron(III)-induced damage in human SH-SY5Y cells assessed as increase in lysosomal activity at 1 to 10 uM pretreated for 30 mins followed by iron(III) treatment at 1000 uM after 24 hrs by NR uptake assay; type: functional, cell-based; details: dose 1-10 µM, time 24.5 hrs; procedure, shortened: as §5

Chain of ATP-dependent translocase ABCB1 (P08183 whole entry): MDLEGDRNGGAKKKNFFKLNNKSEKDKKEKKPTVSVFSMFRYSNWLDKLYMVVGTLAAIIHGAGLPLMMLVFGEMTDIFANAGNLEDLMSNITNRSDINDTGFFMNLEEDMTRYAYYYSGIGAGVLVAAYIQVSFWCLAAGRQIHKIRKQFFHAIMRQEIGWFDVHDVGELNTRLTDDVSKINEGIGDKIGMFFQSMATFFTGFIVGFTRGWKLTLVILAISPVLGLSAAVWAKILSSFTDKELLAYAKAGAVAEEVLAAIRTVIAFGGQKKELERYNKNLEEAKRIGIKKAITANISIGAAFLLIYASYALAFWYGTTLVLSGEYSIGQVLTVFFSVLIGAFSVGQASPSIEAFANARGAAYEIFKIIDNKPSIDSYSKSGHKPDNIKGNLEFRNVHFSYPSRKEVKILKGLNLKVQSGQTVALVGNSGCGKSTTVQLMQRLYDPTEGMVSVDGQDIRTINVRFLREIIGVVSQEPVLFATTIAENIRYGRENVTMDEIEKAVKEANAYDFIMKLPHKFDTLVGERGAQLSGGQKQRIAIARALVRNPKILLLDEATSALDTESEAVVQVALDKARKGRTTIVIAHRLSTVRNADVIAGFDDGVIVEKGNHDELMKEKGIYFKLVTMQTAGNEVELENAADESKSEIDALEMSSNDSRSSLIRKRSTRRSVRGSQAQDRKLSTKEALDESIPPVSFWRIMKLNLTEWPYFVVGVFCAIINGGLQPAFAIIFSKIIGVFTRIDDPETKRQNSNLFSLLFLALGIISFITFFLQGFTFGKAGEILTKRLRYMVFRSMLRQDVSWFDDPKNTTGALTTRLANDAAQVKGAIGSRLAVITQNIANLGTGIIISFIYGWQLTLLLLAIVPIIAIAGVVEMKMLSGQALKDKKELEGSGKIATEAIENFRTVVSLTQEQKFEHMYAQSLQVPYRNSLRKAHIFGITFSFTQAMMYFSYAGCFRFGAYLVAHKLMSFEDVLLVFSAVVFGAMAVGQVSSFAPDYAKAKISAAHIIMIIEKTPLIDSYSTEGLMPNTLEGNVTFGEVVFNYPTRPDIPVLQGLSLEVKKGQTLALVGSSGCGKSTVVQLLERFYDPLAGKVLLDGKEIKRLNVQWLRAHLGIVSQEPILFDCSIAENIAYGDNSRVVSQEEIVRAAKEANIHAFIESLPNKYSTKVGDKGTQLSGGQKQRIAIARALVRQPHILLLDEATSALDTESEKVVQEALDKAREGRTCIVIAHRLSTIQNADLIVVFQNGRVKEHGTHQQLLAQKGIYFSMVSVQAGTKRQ
Chain of hERG (Q12809 whole entry): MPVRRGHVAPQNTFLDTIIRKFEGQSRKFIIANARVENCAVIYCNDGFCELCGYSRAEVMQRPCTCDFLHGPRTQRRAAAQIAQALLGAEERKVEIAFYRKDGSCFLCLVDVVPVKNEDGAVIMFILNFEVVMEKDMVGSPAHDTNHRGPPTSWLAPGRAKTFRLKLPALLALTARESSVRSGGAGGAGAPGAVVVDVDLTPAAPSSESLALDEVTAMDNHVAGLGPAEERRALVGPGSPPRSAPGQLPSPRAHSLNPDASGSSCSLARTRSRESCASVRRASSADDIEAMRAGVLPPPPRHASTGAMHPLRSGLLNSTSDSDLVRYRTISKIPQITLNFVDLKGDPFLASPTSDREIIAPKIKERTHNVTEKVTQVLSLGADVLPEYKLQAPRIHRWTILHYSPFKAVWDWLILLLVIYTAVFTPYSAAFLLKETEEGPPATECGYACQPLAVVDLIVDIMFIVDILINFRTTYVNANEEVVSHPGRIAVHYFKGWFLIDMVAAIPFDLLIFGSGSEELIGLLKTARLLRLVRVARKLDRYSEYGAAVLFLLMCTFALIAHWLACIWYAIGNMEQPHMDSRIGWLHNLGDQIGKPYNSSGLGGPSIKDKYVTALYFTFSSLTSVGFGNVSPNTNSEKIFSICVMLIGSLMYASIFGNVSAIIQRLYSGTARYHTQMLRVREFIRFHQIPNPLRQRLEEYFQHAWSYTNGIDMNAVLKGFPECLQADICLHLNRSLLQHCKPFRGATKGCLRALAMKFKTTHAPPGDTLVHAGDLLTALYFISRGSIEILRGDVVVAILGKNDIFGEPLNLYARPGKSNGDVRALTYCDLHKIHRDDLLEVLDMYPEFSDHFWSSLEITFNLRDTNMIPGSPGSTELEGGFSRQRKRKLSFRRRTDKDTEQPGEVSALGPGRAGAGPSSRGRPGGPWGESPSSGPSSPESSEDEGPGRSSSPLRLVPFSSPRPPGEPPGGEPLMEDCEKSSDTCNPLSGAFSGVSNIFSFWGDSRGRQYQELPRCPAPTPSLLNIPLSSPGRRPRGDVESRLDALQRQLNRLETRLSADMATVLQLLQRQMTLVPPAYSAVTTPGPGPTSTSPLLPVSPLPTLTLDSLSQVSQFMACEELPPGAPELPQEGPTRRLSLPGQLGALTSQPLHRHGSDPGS

SMILES: COc1ccc(NC(=O)C2=Cc3ccccc3OC2)cc1OC
- Ratio IC50 (Homo sapiens): > 3.48
- inhibition at 0.5 h, 10 µM (MAO-A): 20.2%
- pIC50 [1]: 5.54

SMILES: O=C(Nc1ccc(Cl)c(Cl)c1)c1cc2ccccc2oc1=O
- solubility [2]: Insoluble

SMILES: O=C(Nc1cccc(Cl)c1)C1=Cc2ccccc2OC1
- Activity (Caco-2 [3]): 88.3%
- Ratio IC50 (Homo sapiens): 444
- pIC50 [4]: 4.93
- Activity (SH-SY5Y [5]): Non-Toxic
- pIC50 [1]: 7.58

SMILES: O=C(Nc1ccc(Cl)c(Cl)c1)C1COc2ccccc2C1 (centres undefined)
- Activity (Caco-2 [6]): Non-Toxic
- Ratio IC50 (Homo sapiens): > 127
- inhibition at 0.5 h, 10 µM (MAO-A): 16.4%
- Activity (SH-SY5Y [5]): Non-Toxic
- pIC50 [1]: 7.10

SMILES: Cn1c(=O)c(C(=O)Nc2cccc(Cl)c2)cc2ccccc21
- solubility [2]: Insoluble

SMILES: Cn1c(=O)c(C(=O)Nc2ccc(Cl)c(Cl)c2)cc2ccccc21
- solubility [2]: Insoluble

SMILES: Cc1ccc(NC(=O)C2COc3ccccc3C2)cc1C (centres undefined)
- Ratio IC50 (Homo sapiens): > 5.62
- inhibition at 0.5 h, 10 µM (MAO-A): 19.6%
- pIC50 [1]: 5.75

SMILES: COc1ccc(NC(=O)C2COc3ccccc3C2)cc1OC (centres undefined)
- inhibition at 10 µM [7]: 14%
- inhibition at 0.5 h, 10 µM (MAO-A): 11.8%

SMILES: O=C(Nc1cccc(Cl)c1)C1COc2ccccc2C1 (centres undefined)
- Ratio IC50 (Homo sapiens): > 10.4
- inhibition at 0.5 h, 10 µM (MAO-A): 10.9%
- pIC50 [1]: 6.02

SMILES: Cc1ccc(NC(=O)c2cc3ccccc3n(C)c2=O)cc1C
- inhibition at 10 µM [7]: 21%
- inhibition at 0.5 h, 10 µM (MAO-A): 7.65%

SMILES: Cc1ccc(NC(=O)c2coc3ccccc3c2=O)cc1C
- Activity (MCF7 [8]): < 10%
- Activity (Caco-2 [6]): Non-Toxic
- Activity [9]: Not Active
- inhibition at 2 h, 10 µM (hERG): < 10%
- Activity (HEK293 [10]): < 10%
- IC50 (HEK293 [11]): Not Active
- Activity (SH-SY5Y [12]): inactive
- IC50 (HUVEC [13]): Not Active
- Activity (SH-SY5Y [14]): < 85%
- IC50 (MCF7 [15]): Not Active
- Activity (HUVEC [16]): < 10%
- Activity (SH-SY5Y [17]): inactive
- Activity (SH-SY5Y [5]): Non-Toxic
